In ChEMBL document CHEMBL1772956, “Synthesis and binding affinity of novel mono- and bivalent morphinan ligands for κ, μ, and δ opioid receptors” (Bioorg Med Chem, 2011):
Activity calls are given as the source filed them. No cut-off for these calls is given here.

What was measured:
Homo sapiens [1] = species on record: Homo sapiens; assay: Selectivity ratio of Ki for human kappa opioid receptor over Ki for human delta opioid receptor
Homo sapiens [2] = species on record: Homo sapiens; assay: Selectivity ratio of Ki for human kappa opioid receptor over Ki for human mu opioid receptor
[3] = target: T1, Kappa-type opioid receptor (Homo sapiens, UniProt P41145); assay: Antagonist activity at human kappa-opioid receptor expressed in CHO cells assessed as inhibition of U69593-induced [35S]GTPgammaS binding after 60 mins by scintillation counting relative to control; type: functional, cell-based
T1 sequence (P41145 whole entry): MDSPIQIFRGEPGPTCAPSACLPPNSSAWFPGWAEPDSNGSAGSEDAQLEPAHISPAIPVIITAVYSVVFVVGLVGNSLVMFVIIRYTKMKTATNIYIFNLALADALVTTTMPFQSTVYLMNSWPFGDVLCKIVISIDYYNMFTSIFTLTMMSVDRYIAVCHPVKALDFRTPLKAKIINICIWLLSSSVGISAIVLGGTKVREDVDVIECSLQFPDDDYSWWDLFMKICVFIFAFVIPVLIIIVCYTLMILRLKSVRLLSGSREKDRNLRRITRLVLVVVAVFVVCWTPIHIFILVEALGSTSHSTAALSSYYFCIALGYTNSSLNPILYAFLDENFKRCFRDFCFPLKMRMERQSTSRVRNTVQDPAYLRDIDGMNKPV

[4] = target: T1, Kappa-type opioid receptor; assay: Agonist activity at human kappa-opioid receptor expressed in CHO cells assessed as stimulation of [35S]GTPgammaS binding after 60 mins by scintillation counting; type: functional, cell-based
How it was run: (§1)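 Membranes from CHO cells stably expressing human κ or μ opioid receptor were incubated with 12 compound concentrations in 50 mM Tris-HCl pH 7.4 with 3 μM GDP, 3 mM MgCl2, 0.2 mM EGTA and 100 mM NaCl. [35S]GTPγS was 0.08 nM final, 60 min at 30°C, and 10 μM GTPγS gave nonspecific binding. Samples were filtered and counted. EC50 and Emax (% stimulation over basal) came from three experiments in triplicate.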

[5] = target: T1, Kappa-type opioid receptor; assay: Agonist activity at human kappa-opioid receptor expressed in CHO cells assessed as stimulation of [35S]GTPgammaS binding after 60 mins by scintillation counting relative to control; type: functional, cell-based; how it was run: as §1
[6] = target: T1, Kappa-type opioid receptor; assay: Antagonist activity at human kappa-opioid receptor expressed in CHO cells assessed as inhibition of U69593-induced [35S]GTPgammaS binding after 60 mins by scintillation counting; type: functional, cell-based
Mu-type opioid receptor [7] = target: T2, Mu-type opioid receptor (Homo sapiens, UniProt P35372); assay: Antagonist activity at human mu-opioid receptor expressed in CHO cells assessed as inhibition of DAMGO-induced [35S]GTPgammaS binding after 60 mins by scintillation counting relative to control; type: functional, cell-based
T2 sequence (P35372 whole entry): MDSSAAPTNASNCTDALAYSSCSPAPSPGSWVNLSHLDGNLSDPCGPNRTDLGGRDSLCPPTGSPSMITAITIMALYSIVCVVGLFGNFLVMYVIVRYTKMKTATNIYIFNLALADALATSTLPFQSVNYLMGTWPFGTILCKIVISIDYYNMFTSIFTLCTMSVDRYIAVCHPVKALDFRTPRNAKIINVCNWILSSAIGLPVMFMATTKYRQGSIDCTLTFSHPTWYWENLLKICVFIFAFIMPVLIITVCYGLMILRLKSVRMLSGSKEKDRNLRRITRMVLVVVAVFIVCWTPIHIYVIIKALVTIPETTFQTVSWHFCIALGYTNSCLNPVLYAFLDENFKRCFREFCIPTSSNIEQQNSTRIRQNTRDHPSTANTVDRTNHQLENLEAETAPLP
How it was run: (§2)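 Human μ receptor CHO membranes were incubated with 200 nM DAMGO to drive [35S]GTPγS (0.08 nM) binding, with 12 compound concentrations up to 10 μM, in Tris pH 7.4/GDP/MgCl2/EGTA/NaCl buffer, 60 min at 30°C. Nonspecific binding was with 10 μM GTPγS. Samples were filtered and counted.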

[8] = target: T1, Kappa-type opioid receptor; assay: biochemical; type: cell-based, CHO
[9] = target: Delta-type opioid receptor (Homo sapiens, UniProt P41143); assay: Displacement of [3H]naltrindole from human delta-opioid receptor expressed in CHO cells after 3 hrs by scintillation counting; type: cell-based
Delta-type opioid receptor, sequence (P41143 whole entry): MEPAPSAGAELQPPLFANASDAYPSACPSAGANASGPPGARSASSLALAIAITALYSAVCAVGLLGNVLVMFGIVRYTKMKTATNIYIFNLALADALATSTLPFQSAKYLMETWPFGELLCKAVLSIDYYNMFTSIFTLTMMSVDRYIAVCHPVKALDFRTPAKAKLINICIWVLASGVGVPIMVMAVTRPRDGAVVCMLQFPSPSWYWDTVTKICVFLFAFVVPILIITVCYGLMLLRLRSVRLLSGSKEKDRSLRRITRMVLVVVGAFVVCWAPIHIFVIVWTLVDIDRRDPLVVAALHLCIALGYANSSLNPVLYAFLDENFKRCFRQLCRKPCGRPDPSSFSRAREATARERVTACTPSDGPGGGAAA

Mu-type opioid receptor [10] = target: T2, Mu-type opioid receptor; assay: Agonist activity at human mu-opioid receptor expressed in CHO cells assessed as stimulation of [35S]GTPgammaS binding after 60 mins by scintillation counting; type: functional, cell-based; how it was run: as §1
Mu-type opioid receptor [11] = target: T2, Mu-type opioid receptor; assay: Antagonist activity at human mu-opioid receptor expressed in CHO cells assessed as inhibition of DAMGO-induced [35S]GTPgammaS binding after 60 mins by scintillation counting; type: functional, cell-based; how it was run: as §2
Mu-type opioid receptor [12] = target: T2, Mu-type opioid receptor; assay: Agonist activity at human mu-opioid receptor expressed in CHO cells assessed as stimulation of [35S]GTPgammaS binding after 60 mins by scintillation counting relative to control; type: functional, cell-based; how it was run: as §1
Mu-type opioid receptor [13] = target: T2, Mu-type opioid receptor; assay: biochemical; type: cell-based, CHO
Mu-type opioid receptor [14] = target: T2, Mu-type opioid receptor; assay: Antagonist activity at human mu-opioid receptor expressed in CHO cells assessed as inhibition of DAMGO-induced [35S]GTPgammaS binding at 10 uM after 60 mins by scintillation counting; type: functional, cell-based; how it was run: as §2
Mu-type opioid receptor [15] = target: T2, Mu-type opioid receptor; assay: Antagonist activity at human mu-opioid receptor expressed in CHO cells assessed as inhibition of DAMGO-induced [35S]GTPgammaS binding at 10 uM after 60 mins by scintillation counting relative to control; type: functional, cell-based; how it was run: as §2

Compound	Ratio Ki (Homo sapiens [1])	Ratio Ki (Homo sapiens [2])	Imax [3]	EC50 [4] [nM]	Emax [5] [%]	IC50 ([6]; read-out: IC50) [nM]	Imax (Mu-type opioid receptor [7]) [%]	Ki [8] [nM]	Ki [9] [nM]	EC50 (Mu-type opioid receptor [10]) [nM]	IC50 (Mu-type opioid receptor [11]) [nM]	Emax (Mu-type opioid receptor [12]) [%]	Ki (Mu-type opioid receptor [13]) [nM]	IC50 ([6]; cho)	inhibition (Mu-type opioid receptor [14])	inhibition (Mu-type opioid receptor [15]) [%]
O=C(/C=C/C(=O)Oc1ccc2c(c1)[C@@]13CCCC[C@H]1[C@@H](C2)N(CC1CCC1)CC3)Oc1ccc2c(c1)[C@@]13CCCC[C@H]1[C@@H](C2)N(CC1CCC1)CC3	120	3														
C=CCN1CC[C@]23c4c5ccc(OC(=O)CCCCCCCCC(=O)Oc6ccc7c(c6)[C@@]68CCCC[C@@]6(O)[C@@H](C7)N(CC6CCC6)CC8)c4O[C@H]2C(=O)CC[C@@]3(O)[C@H]1C5	130	3	35%	12	74	49	73	0.28	35	2	34	19	0.82			
Nc1nc2cc3c(cc2s1)C[C@@H]1[C@@H]2CCCC[C@]32CCN1CC1CC1	592	31														
CO[C@@]12CCCC[C@@]13CCN(CC1CCC1)[C@@H]2Cc1ccc(O)cc13	58	1	37%	2.8	90	22	50	0.2	8.1	3.6	9.3	50	0.14			
C=CCN1CC[C@]23c4c5ccc(OC(=O)CCCCCCCCC(=O)Oc6ccc7c(c6)[C@@]68CCCC[C@@]6(OC)[C@@H](C7)N(CC6CCC6)CC8)c4O[C@H]2C(=O)CC[C@@]3(O)[C@H]1C5	280	4	33%	18	80	7.7	45	0.14	39	10	19	62	0.55			
CO[C@@]12CCCC[C@@]13CCN(CC1CCC1)[C@@H]2Cc1ccc(OC(=O)CCCCCCCCC(=O)Oc2ccc4c(c2)[C@@]25CCCC[C@@]2(OC)[C@@H](C4)N(CC2CCC2)CC5)cc13	50	1	43%	2.4	83	17	44	0.37	13	1.8	260	42	0.26			
CO[C@@]12CCCC[C@@]13CCN(CC1CCC1)[C@@H]2Cc1ccc(OC(=O)CCCCCCCCC(=O)OCc2ccccc2)cc13	93	1	30%	2.1	90	6.4	28	0.23	14	1.7	7.6	54	0.15			
c1c2c(cc3sc(NCCCCCCCCCCNc4nc5cc6c(cc5s4)C[C@@H]4[C@@H]5CCCC[C@]65CCN4CC4CC4)nc13)C[C@@H]1[C@@H]3CCCC[C@]23CCN1CC1CC1	140	9	inactive	7.3	130		71	0.27	39	22	390	38	2.5	Not Active		
O=C(CCCCCCCCC(=O)Oc1ccc2c(c1)[C@@]13CCCC[C@H]1[C@@H](C2)N(CC1CCC1)CC3)Oc1ccc2c(c1)[C@@]13CCCC[C@H]1[C@@H](C2)N(CC1CCC1)CC3	90	2														
O=C(CCCCCCCCC(=O)Oc1ccc2c(c1)[C@@]13CCCC[C@@]1(O)[C@@H](C2)N(CC1CCC1)CC3)Oc1ccc2c(c1)[C@@]13CCCC[C@H]1[C@@H](C2)N(CC1CCC1)CC3	110	1	23%	0.84	100	3.7	50	0.073	8	1.2	3.4	46	0.089			
O=C(CCCCCCCCC(=O)Nc1nc2cc3c(cc2s1)C[C@@H]1[C@@H]2CCCC[C@]32CCN1CC1CC1)Nc1nc2cc3c(cc2s1)C[C@@H]1[C@@H]2CCCC[C@]32CCN1CC1CC1	460	24	inactive	5.5	130			0.37	170	130		25	8.8	Not Active	inactive	74
